{
  "source": "ChEMBL document CHEMBL1122018",
  "about": "“Synthesis and orexigenic activity of some 1-methyl-4-piperidylidene-Substituted pyrrolo[2,1-g][3] benzazepine and dibenzocycloheptene derivatives” (1982)",
  "format_in_all_cases": "functional",
  "key": {"[1]": {"test_system": "Felis catus", "experiment": "Average food consumed at the dose of 0.50 mg/kg (po) using 10 cats per dose level at 60 min (control day/ test day); 50/221", "settings": "dose 0.5 mg/kg", "outline": "(§1)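 Cats given test compound suspended in 1% methylcellulose, or 1% methylcellulose placebo, by gavage 30 min before a preweighed test meal. Food was offered in surplus for 3 h, and intake was found by reweighing at 30, 60 and 180 min. Ten cats per dose, each dosed no more than once weekly. Test-day intake was compared with the preceding control day by two-tailed paired t test (p < 0.05); values are mean ± SD.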"}, "[2]": {"test_system": "Felis catus", "experiment": "Average food consumed at the dose of 0.063 mg/kg (po) using 10 cats per dose level at 60 min (control day/ test day); 28/130"}, "[3]": {"test_system": "Felis catus", "experiment": "Average food consumed at the dose of 0.016 mg/kg (po) using 10 cats per dose level at 30 min (control day/ test day); 35/118"}, "[4]": {"test_system": "Felis catus", "experiment": "Average food consumed at the dose of 0.50 mg/kg (po) using 10 cats per dose level at 30 min (control day/ test day); 47/190", "settings": "dose 0.5 mg/kg", "outline": "as §1"}, "[5]": {"test_system": "Felis catus", "experiment": "Average food consumed at the dose of 0.016 mg/kg (po) using 10 cats per dose level at 180 min (control day/ test day); 46/193"}, "[6]": {"test_system": "Felis catus", "experiment": "Average food consumed at the dose of 0.016 mg/kg (po) using 10 cats per dose level at 60 min (control day/ test day); 41/160"}, "[7]": {"test_system": "Felis catus", "experiment": "Average food consumed at the dose of 0.25 mg/kg (po) using 10 cats per dose level at 180 min (control day/ test day); 45/231"}, "[8]": {"test_system": "Felis catus", "experiment": "Average food consumed at the dose of 0.063 mg/kg (po) using 10 cats per dose level at 30 min (control day/ test day); 14/112"}, "[9]": {"test_system": "Felis catus", "experiment": "Average food consumed at the dose of 0.25 mg/kg (po) using 10 cats per dose level at 60 min (control day/ test day); 35/200", "outline": "as §1"}, "[10]": {"test_system": "Felis catus", "experiment": "Average food consumed at the dose of 0.50 mg/kg (po) using 10 cats per dose level at 180 min (control day/ test day); 50/256", "settings": "dose 0.5 mg/kg", "outline": "as §1"}, "[11]": {"test_system": "Felis catus", "experiment": "Average food consumed at the dose of 0.063 mg/kg (po) using 10 cats per dose level at 180 min (control day/ test day); 59/195"}, "[12]": {"test_system": "Felis catus", "experiment": "Average food consumed at the dose of 0.25 mg/kg (po) using 10 cats per dose level at 30 min (control day/ test day); 34/165", "outline": "as §1"}, "[13]": {"test_system": "Felis catus", "experiment": "Average food consumed at the dose of 0.50 mg/kg (po) using 10 cats per dose level at 30 min (control day/ test day); 39/204", "settings": "dose 0.5 mg/kg", "outline": "as §1"}, "[14]": {"test_system": "Felis catus", "experiment": "Average food consumed at the dose of 0.50 mg/kg (po) using 10 cats per dose level at 60 min (control day/ test day); 35/219", "settings": "dose 0.5 mg/kg", "outline": "as §1"}, "[15]": {"test_system": "Felis catus", "experiment": "Average food consumed at the dose of 0.25 mg/kg (po) using 10 cats per dose level at 60 min (control day/ test day); 39/212", "outline": "as §1"}, "[16]": {"test_system": "Felis catus", "experiment": "Average food consumed at the dose of 0.016 mg/kg (po) using 10 cats per dose level at 30 min (control day/ test day); 21/142"}, "[17]": {"test_system": "Felis catus", "experiment": "Average food consumed at the dose of 0.016 mg/kg (po) using 10 cats per dose level at 180 min (control day/ test day); 45/215"}, "[18]": {"test_system": "Felis catus", "experiment": "Average food consumed at the dose of 0.016 mg/kg (po) using 10 cats per dose level at 60 min (control day/ test day); 31/168"}, "[19]": {"test_system": "Felis catus", "experiment": "Average food consumed at the dose of 0.063 mg/kg (po) using 10 cats per dose level at 30 min (control day/ test day); 13/120"}, "[20]": {"test_system": "Felis catus", "experiment": "Average food consumed at the dose of 0.25 mg/kg (po) using 10 cats per dose level at 30 min (control day/ test day); 38/175", "outline": "as §1"}, "[21]": {"test_system": "Felis catus", "experiment": "Average food consumed at the dose of 0.063 mg/kg (po) using 10 cats per dose level at 180 min (control day/ test day); 50/190"}, "[22]": {"test_system": "Felis catus", "experiment": "Average food consumed at the dose of 0.063 mg/kg (po) using 10 cats per dose level at 60 min (control day/ test day); 22/144"}, "[23]": {"test_system": "Felis catus", "experiment": "Average food consumed at the dose of 0.25 mg/kg (po) using 10 cats per dose level at 180 min (control day/ test day); 50/239"}, "[24]": {"test_system": "Felis catus", "experiment": "Average food consumed at the dose of 0.50 mg/kg (po) using 10 cats per dose level at 180 min (control day/ test day); 32/234", "settings": "dose 0.5 mg/kg", "outline": "as §1"}, "[25]": {"test_system": "Felis catus", "experiment": "Average food consumed at the dose of 0.016 mg/kg (po) using 10 cats per dose level at 30 min (control day/ test day); 16/91"}, "[26]": {"test_system": "Felis catus", "experiment": "Average food consumed at the dose of 0.063 mg/kg (po) using 10 cats per dose level at 60 min (control day/ test day); 37/178"}, "[27]": {"test_system": "Felis catus", "experiment": "Average food consumed at the dose of 0.25 mg/kg (po) using 10 cats per dose level at 180 min (control day/ test day); 46/239"}, "[28]": {"test_system": "Felis catus", "experiment": "Average food consumed at the dose of 0.016 mg/kg (po) using 10 cats per dose level at 60 min (control day/ test day); 16/119"}, "[29]": {"test_system": "Felis catus", "experiment": "Average food consumed at the dose of 0.50 mg/kg (po) using 10 cats per dose level at 30 min (control day/ test day); 51/189", "settings": "dose 0.5 mg/kg", "outline": "as §1"}, "[30]": {"test_system": "Felis catus", "experiment": "Average food consumed at the dose of 0.50 mg/kg (po) using 10 cats per dose level at 60 min (control day/ test day); 44/217", "settings": "dose 0.5 mg/kg", "outline": "as §1"}, "[31]": {"test_system": "Felis catus", "experiment": "Average food consumed at the dose of 0.063 mg/kg (po) using 10 cats per dose level at 180 min (control day/ test day); 62/219"}, "[32]": {"test_system": "Felis catus", "experiment": "Average food consumed at the dose of 0.50 mg/kg (po) using 10 cats per dose level at 180 min (control day/ test day); 46/243", "settings": "dose 0.5 mg/kg", "outline": "as §1"}, "[33]": {"test_system": "Felis catus", "experiment": "Average food consumed at the dose of 0.25 mg/kg (po) using 10 cats per dose level at 60 min (control day/ test day); 40/208", "outline": "as §1"}, "[34]": {"test_system": "Felis catus", "experiment": "Average food consumed at the dose of 0.063 mg/kg (po) using 10 cats per dose level at 30 min (control day/ test day); 28/137"}, "[35]": {"test_system": "Felis catus", "experiment": "Average food consumed at the dose of 0.25 mg/kg (po) using 10 cats per dose level at 30 min (control day/ test day); 33/172", "outline": "as §1"}, "[36]": {"test_system": "Felis catus", "experiment": "Average food consumed at the dose of 0.016 mg/kg (po) using 10 cats per dose level at 180 min (control day/ test day); 33/182"}},
  "data": [
    {"molecule": "CN1CCC(=C2c3ccccc3C=Cc3ccccc32)CC1", "note": "[CYPROHEPTADINE]", "values": [
      {"measurement": "Average consumed", "setting": "[1]", "result": 157, "unit": "g"},
      {"measurement": "Average consumed", "setting": "[2]", "result": 80, "unit": "g"},
      {"measurement": "Average consumed", "setting": "[3]", "result": 75, "unit": "g"},
      {"measurement": "Average consumed", "setting": "[4]", "result": 135, "unit": "g"},
      {"measurement": "Average consumed", "setting": "[5]", "result": 157, "unit": "g"},
      {"measurement": "Average consumed", "setting": "[6]", "result": 108, "unit": "g"},
      {"measurement": "Average consumed", "setting": "[7]", "result": 179, "unit": "g"},
      {"measurement": "Average consumed", "setting": "[8]", "result": 56, "unit": "g"},
      {"measurement": "Average consumed", "setting": "[9]", "result": 129, "unit": "g"},
      {"measurement": "Average consumed", "setting": "[10]", "result": 194, "unit": "g"},
      {"measurement": "Average consumed", "setting": "[11]", "result": 134, "unit": "g"},
      {"measurement": "Average consumed", "setting": "[12]", "result": 109, "unit": "g"}
    ]},
    {"molecule": "CN1CCC(=C2c3ccccc3CCn3cccc32)CC1.O=C(O)C(=O)O", "values": [
      {"measurement": "Average consumed", "setting": "[13]", "result": 117, "unit": "g"},
      {"measurement": "Average consumed", "setting": "[14]", "result": 137, "unit": "g"},
      {"measurement": "Average consumed", "setting": "[15]", "result": 124, "unit": "g"},
      {"measurement": "Average consumed", "setting": "[16]", "result": 77, "unit": "g"},
      {"measurement": "Average consumed", "setting": "[17]", "result": 159, "unit": "g"},
      {"measurement": "Average consumed", "setting": "[18]", "result": 106, "unit": "g"},
      {"measurement": "Average consumed", "setting": "[19]", "result": 52, "unit": "g"},
      {"measurement": "Average consumed", "setting": "[20]", "result": 91, "unit": "g"},
      {"measurement": "Average consumed", "setting": "[21]", "result": 133, "unit": "g"},
      {"measurement": "Average consumed", "setting": "[22]", "result": 74, "unit": "g"},
      {"measurement": "Average consumed", "setting": "[23]", "result": 175, "unit": "g"},
      {"measurement": "Average consumed", "setting": "[24]", "result": 166, "unit": "g"}
    ]},
    {"molecule": "CN1CCC(=C2c3ccccc3C=Cn3cccc32)CC1.O=C(O)C(=O)O", "values": [
      {"measurement": "Average consumed", "setting": "[25]", "result": 43, "unit": "g"},
      {"measurement": "Average consumed", "setting": "[26]", "result": 100, "unit": "g"},
      {"measurement": "Average consumed", "setting": "[27]", "result": 183, "unit": "g"},
      {"measurement": "Average consumed", "setting": "[28]", "result": 69, "unit": "g"},
      {"measurement": "Average consumed", "setting": "[29]", "result": 133, "unit": "g"},
      {"measurement": "Average consumed", "setting": "[30]", "result": 148, "unit": "g"},
      {"measurement": "Average consumed", "setting": "[31]", "result": 166, "unit": "g"},
      {"measurement": "Average consumed", "setting": "[32]", "result": 193, "unit": "g"},
      {"measurement": "Average consumed", "setting": "[33]", "result": 134, "unit": "g"},
      {"measurement": "Average consumed", "setting": "[34]", "result": 66, "unit": "g"},
      {"measurement": "Average consumed", "setting": "[35]", "result": 113, "unit": "g"},
      {"measurement": "Average consumed", "setting": "[36]", "result": 126, "unit": "g"}
    ]}
  ]
}
